Test results from ChEMBL document CHEMBL1148591, “Isothiazolopyridones: synthesis, structure, and biological activity of a new class of antibacterial agents” (J Med Chem, 2006).
In brackets after ≈: the same amount, converted by molar mass. Activity calls are given as the source filed them. The rule behind the calls is not given here.

Experiments:
[1] = target: DNA topoisomerase 4 subunit A (Staphylococcus aureus, UniProt P0C1U9); assay: Inhibition of topoisomerase 4 decatenation in Staphylococcus aureus ATCC 29213
Sequence of DNA topoisomerase 4 subunit A (P0C1U9 whole entry): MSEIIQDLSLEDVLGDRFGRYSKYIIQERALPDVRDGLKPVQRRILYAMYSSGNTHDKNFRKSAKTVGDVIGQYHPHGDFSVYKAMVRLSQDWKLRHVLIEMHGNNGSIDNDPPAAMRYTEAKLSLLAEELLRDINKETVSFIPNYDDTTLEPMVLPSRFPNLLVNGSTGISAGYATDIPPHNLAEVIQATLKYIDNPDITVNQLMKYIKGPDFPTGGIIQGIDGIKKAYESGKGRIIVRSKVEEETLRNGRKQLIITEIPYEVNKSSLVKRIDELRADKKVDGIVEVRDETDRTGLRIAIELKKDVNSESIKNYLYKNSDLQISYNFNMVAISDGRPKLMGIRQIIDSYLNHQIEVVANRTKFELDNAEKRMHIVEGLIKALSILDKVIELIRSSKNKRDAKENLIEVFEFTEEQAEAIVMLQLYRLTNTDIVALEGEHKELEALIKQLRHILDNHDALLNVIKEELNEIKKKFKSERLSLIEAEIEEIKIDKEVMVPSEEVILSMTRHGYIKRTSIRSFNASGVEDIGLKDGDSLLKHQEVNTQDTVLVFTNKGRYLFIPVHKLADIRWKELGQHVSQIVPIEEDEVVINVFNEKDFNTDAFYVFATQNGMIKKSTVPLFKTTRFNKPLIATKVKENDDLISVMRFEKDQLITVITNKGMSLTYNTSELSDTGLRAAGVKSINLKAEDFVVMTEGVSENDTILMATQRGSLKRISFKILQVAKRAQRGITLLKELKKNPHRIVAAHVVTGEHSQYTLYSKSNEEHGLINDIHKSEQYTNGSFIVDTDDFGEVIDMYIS

[2] = target: DNA topoisomerase II (Homo sapiens) (UniProt P11388+Q02880); assay: Activity against human topoisomerase 2; type: protein assay
In short: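 Human topoisomerase II DNA cleavage assay. The read-out is EC₂, the drug concentration that enhances enzyme-mediated cleavage of double-stranded DNA 2-fold.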

[3] = target: DNA gyrase (Staphylococcus aureus) (UniProt P0A0K8+P20831); assay: Inhibition of DNA gyrase supercoiling in Staphylococcus aureus ATCC 29213; type: protein-complex assay
Sequence of DNA gyrase (Staphylococcus aureus) (P0A0K8 2-644 limits assumed): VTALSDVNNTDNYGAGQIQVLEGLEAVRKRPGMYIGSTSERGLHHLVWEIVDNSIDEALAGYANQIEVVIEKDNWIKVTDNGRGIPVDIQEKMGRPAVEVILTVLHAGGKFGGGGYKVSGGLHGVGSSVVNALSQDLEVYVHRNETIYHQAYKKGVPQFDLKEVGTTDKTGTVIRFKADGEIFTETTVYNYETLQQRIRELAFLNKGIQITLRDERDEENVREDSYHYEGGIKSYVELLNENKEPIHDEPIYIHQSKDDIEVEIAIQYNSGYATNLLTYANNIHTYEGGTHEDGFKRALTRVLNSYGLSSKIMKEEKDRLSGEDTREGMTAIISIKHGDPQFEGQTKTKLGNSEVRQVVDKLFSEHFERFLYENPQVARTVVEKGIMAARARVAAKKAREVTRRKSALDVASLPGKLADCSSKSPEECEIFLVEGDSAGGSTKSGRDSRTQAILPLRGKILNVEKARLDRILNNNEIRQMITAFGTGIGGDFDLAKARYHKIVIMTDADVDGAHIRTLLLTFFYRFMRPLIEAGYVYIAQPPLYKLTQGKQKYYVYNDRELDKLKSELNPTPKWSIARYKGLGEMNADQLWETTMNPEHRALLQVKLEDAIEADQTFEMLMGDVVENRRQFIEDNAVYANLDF
Sequence of DNA gyrase (Staphylococcus aureus) (P20831 whole entry partner): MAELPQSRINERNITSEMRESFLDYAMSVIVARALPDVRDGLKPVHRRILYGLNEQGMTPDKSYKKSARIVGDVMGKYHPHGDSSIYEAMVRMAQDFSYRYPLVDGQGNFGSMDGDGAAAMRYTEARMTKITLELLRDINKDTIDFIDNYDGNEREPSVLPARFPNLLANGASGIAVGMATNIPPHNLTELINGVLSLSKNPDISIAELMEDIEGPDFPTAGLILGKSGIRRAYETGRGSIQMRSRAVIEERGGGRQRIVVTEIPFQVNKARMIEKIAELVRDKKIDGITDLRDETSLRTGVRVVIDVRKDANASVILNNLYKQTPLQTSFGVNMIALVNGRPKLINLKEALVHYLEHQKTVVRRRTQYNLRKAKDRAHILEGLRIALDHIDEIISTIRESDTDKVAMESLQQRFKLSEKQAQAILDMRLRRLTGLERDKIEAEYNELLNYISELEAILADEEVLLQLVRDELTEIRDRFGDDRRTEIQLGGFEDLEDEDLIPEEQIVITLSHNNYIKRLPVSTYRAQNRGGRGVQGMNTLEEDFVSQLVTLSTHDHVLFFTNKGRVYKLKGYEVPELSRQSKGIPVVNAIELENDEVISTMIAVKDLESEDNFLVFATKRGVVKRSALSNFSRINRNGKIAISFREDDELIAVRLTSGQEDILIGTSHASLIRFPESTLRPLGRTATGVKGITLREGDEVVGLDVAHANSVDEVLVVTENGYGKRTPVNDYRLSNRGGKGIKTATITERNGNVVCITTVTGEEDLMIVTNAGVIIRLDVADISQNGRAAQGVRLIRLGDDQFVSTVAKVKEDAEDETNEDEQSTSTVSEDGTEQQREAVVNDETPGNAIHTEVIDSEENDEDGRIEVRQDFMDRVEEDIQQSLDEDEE

[4] = tested on: Escherichia coli; assay: Antibacterial activity against Escherichia coli ATCC 25922; type: functional
[5] = tested on: Staphylococcus aureus; assay: Antibacterial activity against Staphylococcus aureus ATCC 29213; type: functional
[6] = target: DNA gyrase (Escherichia coli, UniProt P0AES4+P0AES6); assay: Inhibition of DNA gyrase supercoiling in Escherichia coli ATCC 25922; type: protein-complex assay

Row | SMILES | IC50 [1] | Activity [2] | Activity [3] | MIC [4] | MIC [5] | IC50 [6]
1 | CCc1c2s[nH]c(=O)c2c(=O)n2ccc(N3CCNCC3)cc12 | 37 µM | inactive | inactive | 4 µg/mL (≈ 12.1 µM) | 16 µg/mL (≈ 48.4 µM) | 14 µM
2 | CCc1c2s[nH]c(=O)c2c(=O)n2ccc(N3CCC(N(C)C)C3)cc12 (racemic) | 79 µM | inactive | inactive | 4 µg/mL (≈ 11.2 µM) | 8 µg/mL (≈ 22.3 µM) | 24 µM
3 | CCc1c2s[nH]c(=O)c2c(=O)n2ccc(-c3cc(C)nc(C)c3)cc12 | 6.3 µM | inactive | inactive | 1 µg/mL (≈ 2.85 µM) | 0.125 µg/mL (≈ 0.356 µM) | 0.2 µM
4 | CCn1cc(C(=O)O)c(=O)c2cc(F)c(N3CCNCC3)cc21 [NORFLOXACIN] | – | – | – | 0.06 µg/mL (≈ 0.188 µM) | 0.5 µg/mL (≈ 1.57 µM) | –
5 | CCc1c2s[nH]c(=O)c2c(=O)n2ccc(-c3ccncc3)cc12 | 8.1 µM | inactive | inactive | 0.25 µg/mL (≈ 0.773 µM) | 0.125 µg/mL (≈ 0.387 µM) | 0.4 µM
6 | O=C(O)c1cn(C2CC2)c2cc(N3CCNCC3)c(F)cc2c1=O [CIPROFLOXACIN] | – | – | – | – | 0.25 µg/mL (≈ 0.754 µM) | –
